Source: ChEMBL document CHEMBL4513216, “Probing the Open Global Health Chemical Diversity Library for Multistage-Active Starting Points for Next-Generation Antimalarials” (ACS Infect Dis, 2020)

Assay: Toxicity liver stage against HepG2, at 10uM
Type: cell-based
Set-up: test concentration 10 uM, cell line HepG2-A16-CD81EGFP
Settings: human, HepG2-A16-CD81EGFP cells; read-out: INHIBITION
Outline: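 Uninfected HepG2-A16-CD81EGFP cells, 3 × 10^3 per well, 1536-well, plated on prespotted compound at 10 μM final, parasite-free screening media added to match infected plates; puromycin 10 μM positive, DMSO 0.5% negative; run in parallel with 48 h PbLuc assay at 37 °C, 5% CO2; viability by CellTiter-Glo luminescence, normalized to controls.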

| SMILES | cytotoxicity at 10 µM |
| --- | --- |
| O=C(NC[C@H]1OC[C@@H](NC(=O)c2ccccc2)[C@@H]1O)c1ccncc1 | 2.55% |
| CC[C@H]1CN2CC[C@H]1C[C@@H]2CNCc1ccc2c(c1)OCO2 | -5.9% |
| COC1CCN(C(=O)CC(C)(C)C)CC(=O)N(C)c2ccccc21 (stereo not given) | 2.44% |
| O=C(CCc1nc2cc(Br)cnc2[nH]1)NCCN1CCOCC1 | 5.08% |
| Cc1nc(N(C)C)nc(C)c1NS(=O)(=O)c1ccc(F)cc1F | -3.58% |
| Cn1nc(CNC(=O)c2ccc3nsnc3c2)c2c1CCOC2 | 6.53% |
| OCc1cnc(Nc2ccccc2)nc1 | 11.3% |
| CN(C)C(=O)N1CCC(C2C(=O)Nc3ccccc32)CC1 (stereo not given) | 11.9% |
| COCC(=O)N1CCC2(CC1)NC(=O)[C@H]1CN(C(=O)N(C)C)C[C@H]12 | 7% |
| Cc1cccc(CN2C(=O)CCC23CCN(C(=O)c2ccco2)CC3)c1 | 6.09% |
| CCn1cc2c(n1)C(COCC1CC1)CN(C(=O)c1cc(C)on1)C2 (stereo not given) | 17.8% |
| CC(C)NC(=O)c1ccc2c(c1)C(c1nc[nH]n1)CN2C (stereo not given) | -141% |
| FC1(F)CCNCC12CCN(c1ncccn1)C2 (stereo not given) | 6.65% |
| COCC1c2nnn(CC3CC3)c2CCN1C(=O)c1cc(C)on1 (stereo not given) | -132% |
| COC(=O)Cn1nc(-c2ccccc2F)ccc1=O | 8.01% |
| CCOC(=O)N1CCN(C(=O)c2snnc2-c2ccccc2)CC1 | 0.847% |
| CCc1nn(-c2cc(Oc3cccc(C)c3)nc(C)n2)c(N)c1C#N | -9.8% |
| CCCNC(=O)Cn1nc(C(C)C)c2cnn(C(C)(C)C)c2c1=O | -20% |
| Cc1occc1C(=O)N1CCCC(C2=Nc3ccccc3S(=O)(=O)N2)C1 (stereo not given) | 4.03% |
| CNC(=O)C1(C)CN(c2nnc(C)c3ccccc23)CCO1 (stereo not given) | -1.61% |
| Cc1nc(C2CCCN(S(C)(=O)=O)C2)sc1Br (stereo not given) | -10.3% |
| CC(C)(C)C(=O)N1CCCC1c1nccnc1Cl (stereo not given) | 2.83% |
| CN(C)S(=O)(=O)N1CCC(C)(c2ncc(C(N)=O)s2)CC1 | -0.318% |
| Cc1c(CN2CCCC2(C)C(=O)N2CCOCC2)cnn1C (stereo not given) | -6.29% |
| CN(C)C(=O)C1CCc2nnc(C(C)(C)C)n21 (stereo not given) | 3.13% |
| Cc1ccnc(NC(=O)c2c(C)oc(C)c2C)c1 | 17.2% |
| CC(C)(C)c1cnc(CN2CCCS(=O)(=O)CC2)o1 | -3.97% |
| c1cc(CNCCC2CCCO2)ccn1 (stereo not given) | -0.95% |

| SMILES | cytotoxicity at 10 µM |
| --- | --- |
| CNC(=O)C1CCCCN1C(=O)Cc1csc(-c2ccc(C)o2)n1 (stereo not given) | 8.61% |
| CCN(CCC#N)Cn1ncc2cn(-c3ccccc3)nc2c1=O | -14.5% |
| CC(CNC(=O)CCn1cncn1)N1CCc2ccccc21 (stereo not given) | -157% |
| Cc1ccc(C)n1-c1ccsc1C(=O)NCC(=O)N1CCCC1 | -143% |
| CCc1noc(Cn2c(=O)c3c(C(F)(F)F)cc(C)nc3n2C)n1 | -3.44% |
| Cc1ccc(NC(=O)N2CCCN(C(N)=O)CC2)s1 | -6.58% |
| Cc1ncsc1C(=O)NCCNC(=O)OC(C)(C)C | 4.73% |
| Cc1n[nH]c(C2CN(CC(=O)NCc3sccc3C)CCO2)n1 (stereo not given) | -4.75% |
| O=S(=O)(NCC1COc2ccccc2C1)N1CCCCC1 (stereo not given) | -0.628% |
| COc1c(CNCc2cccnc2N2CCOCC2)c(C)nn1C | -151% |
| CCc1nnc2n1CCN(C(=O)c1ccc3cc[nH]c3c1)C2 | -6.43% |
| CC(NC(=O)CCCOc1cccc(F)c1)c1ccncc1 (stereo not given) | -3.6% |
| CCc1ccc(CNc2ccccc2CN2CCC(O)CC2)o1 | 4.34% |
| Cc1ccccc1CN1CCCN(C(=O)c2ccn(C)c(=O)c2)CC1 | 1.62% |
| CC(C(=O)NCC1CCN(c2ccncc2)CC1)S(C)(=O)=O (stereo not given) | 17.4% |
| CC(CCS(C)(=O)=O)NC(=O)NCc1ccc2ccccc2c1 (stereo not given) | -137% |
| CCc1cccc(NC(=O)CNc2ccccc2OCCC(=O)OC)c1 | 7.53% |
| O=C(c1cnccn1)N(CCO)Cc1cc(Br)ccc1F | 5.64% |
| CNC(=O)c1cccc(NC(=O)CN2CCCN(S(C)(=O)=O)CC2)c1 | 3.56% |
| CCNc1nnc(SC(C(=O)NCc2cccnc2)C(C)C)s1 (stereo not given) | -13.3% |
| CN(CC1CCOCC1)C(=O)NCCCN1CCCCC1 | 0.105% |
| COc1ccccc1C(C)Nc1ncc(C(N)=O)cc1Cl (stereo not given) | 8.74% |
| N#Cc1c(F)cccc1N1CCN(C(=O)Nc2nncs2)CC1 | -0.908% |
| CNC(=O)CS(=O)(=O)Cc1coc(-c2ccc(OC)cc2)n1 | -2.95% |
| CCSc1cc(C(=O)NCCC(=O)Nc2ccccn2)ccn1 | -8.62% |
| O=C(c1cscn1)N1CCc2ncnc(-c3ccncc3)c2CC1 | -4.71% |
| CN(C)CCCN1CC2(CCN(C3CCCOC3)CC2)OC1=O (stereo not given) | -5% |
